From ChEMBL document CHEMBL1649256, “Comparison of assessment of oxygen consumption, Etest, and CLSI M38-A2 broth microdilution methods for evaluation of the susceptibility of Aspergillus fumigatus to posaconazole” (2009)
Converted amounts (≈) assume the structure as drawn.

Columns and labels:
Type in all cases: functional
Aspergillus fumigatus [1] = assay: Antimicrobial activity against Aspergillus fumigatus isolate 15 by oxygen consumption method
How it was run: (§1)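 Conidial suspension in RPMI 1640 broth with posaconazole at 0.25 and 2 μg/ml. Tubes agitated 12 h at 37°C in a biological oxygen monitor. Available oxygen was monitored continuously, and the MIC was assigned from the oxygen quantification.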

Aspergillus fumigatus [2] = assay: Antimicrobial activity against Aspergillus fumigatus isolate 48 after 24 hrs by Etest; details: isolate 48, 24 h
Aspergillus fumigatus [3] = assay: Antimicrobial activity against Aspergillus fumigatus isolate 28 by oxygen consumption method
How it was run: (§2)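 Conidial suspension in RPMI 1640 broth, 1.5 ml, with two drug concentrations (0.25 and 2 μg/ml). Tubes agitated 12 h at 37°C in a biological oxygen monitor. Available oxygen monitored continuously and quantified to assign the MIC.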

Aspergillus fumigatus [4] = assay: Antimicrobial activity against Aspergillus fumigatus isolate 41 by CLSI M38-A2 broth microdilution method
How it was run: (§3)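 CLSI M38-A2 broth microdilution with posaconazole. MIC taken as the lowest concentration with no visible growth at 48 h. C. parapsilosis ATCC 22019 and C. krusei ATCC 6258 were included as QC strains in every run.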

Aspergillus fumigatus [5] = assay: Antimicrobial activity against Aspergillus fumigatus isolate 12 by oxygen consumption method; how it was run: as §1
Aspergillus fumigatus [6] = assay: Antimicrobial activity against Aspergillus fumigatus isolate 39 by CLSI M38-A2 broth microdilution method; how it was run: as §3
Aspergillus fumigatus [7] = assay: Antimicrobial activity against Aspergillus fumigatus isolate 5 after 24 hrs by Etest; details: isolate 5, 24 h
Aspergillus fumigatus [8] = assay: Antimicrobial activity against Aspergillus fumigatus isolate 11 by CLSI M38-A2 broth microdilution method
How it was run: (§4)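 Posaconazole broth microdilution follows CLSI M38-A2. The MIC is the lowest concentration with no visible growth at 48 h. Candida parapsilosis ATCC 22019 and Candida krusei ATCC 6258 were included as QC strains in every run.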

Aspergillus fumigatus [9] = assay: Antimicrobial activity against Aspergillus fumigatus isolate 19 after 24 hrs by Etest; details: isolate 19, 24 h
How it was run: (§5)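 Posaconazole Etest strips placed on RPMI 1640 agar with 2% glucose, pH 7.0, and run per the strip maker's instructions. Incubation at 35°C, with the MIC read at 24 h and at 48 h.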

Aspergillus fumigatus [10] = assay: Antimicrobial activity against Aspergillus fumigatus isolate 15 by CLSI M38-A2 broth microdilution method; how it was run: as §4
Aspergillus fumigatus [11] = assay: Antimicrobial activity against Aspergillus fumigatus isolate 17 by oxygen consumption method; how it was run: as §1
Aspergillus fumigatus [12] = assay: Antimicrobial activity against Aspergillus fumigatus isolate 26 by CLSI M38-A2 broth microdilution method
How it was run: (§6)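 Reference broth microdilution per CLSI M38-A2. MIC read as absence of visible growth at 48 h. C. parapsilosis ATCC 22019 and C. krusei ATCC 6258 QC strains run in each test session.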

Aspergillus fumigatus [13] = assay: Antimicrobial activity against Aspergillus fumigatus isolate 11 after 48 hrs by Etest; details: isolate 11, 48 h; how it was run: as §5
Aspergillus fumigatus [14] = assay: Antimicrobial activity against Aspergillus fumigatus isolate 14 after 48 hrs by Etest; details: isolate 14, 48 h; how it was run: as §5
Aspergillus fumigatus [15] = assay: Antimicrobial activity against Aspergillus fumigatus isolate 8 after 24 hrs by Etest; details: isolate 8, 24 h
Aspergillus fumigatus [16] = assay: Antimicrobial activity against Aspergillus fumigatus isolate 12 after 48 hrs by Etest; details: isolate 12, 48 h; how it was run: as §5
Aspergillus fumigatus [17] = assay: Antimicrobial activity against Aspergillus fumigatus isolate 29 after 24 hrs by Etest; details: isolate 29, 24 h
How it was run: (§7)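 Etest strips on RPMI 1640 agar with 2% glucose, pH 7.0, run per manufacturer's instructions. Incubated at 35°C; MIC read at 24 h.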

Aspergillus fumigatus [18] = assay: Antimicrobial activity against Aspergillus fumigatus isolate 50 by CLSI M38-A2 broth microdilution method
Aspergillus fumigatus [19] = assay: Antimicrobial activity against Aspergillus fumigatus isolate 37 after 24 hrs by Etest; details: isolate 37, 24 h
How it was run: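 Posaconazole Etest strips on RPMI 1640 agar with 2% glucose, pH 7.0, run per the strip maker's instructions. Incubated at 35°C. MIC read at 24 h and at 48 h, matching the time in each line.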

Aspergillus fumigatus [20] = assay: Antimicrobial activity against Aspergillus fumigatus isolate 31 by oxygen consumption method; how it was run: as §2
Aspergillus fumigatus [21] = assay: Antimicrobial activity against Aspergillus fumigatus isolate 9 after 48 hrs by Etest; details: isolate 9, 48 h
Aspergillus fumigatus [22] = assay: Antimicrobial activity against Aspergillus fumigatus isolate 10 by CLSI M38-A2 broth microdilution method; how it was run: as §4
Aspergillus fumigatus [23] = assay: Antimicrobial activity against Aspergillus fumigatus isolate 22 after 24 hrs by Etest; details: isolate 22, 24 h; how it was run: as §7
Aspergillus fumigatus [24] = assay: Antimicrobial activity against Aspergillus fumigatus isolate 34 by oxygen consumption method
How it was run: (§8)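 Conidial suspension in RPMI 1640 broth, tested at two posaconazole levels (0.25 and 2 μg/ml). Agitated for 12 h at 37°C in a biological oxygen monitor. MIC derived from continuous monitoring and quantification of the available oxygen.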

Aspergillus fumigatus [25] = assay: Antimicrobial activity against Aspergillus fumigatus isolate 13 after 48 hrs by Etest; details: isolate 13, 48 h; how it was run: as §5
Aspergillus fumigatus [26] = assay: Antimicrobial activity against Aspergillus fumigatus isolate 27 by oxygen consumption method; how it was run: as §2
Aspergillus fumigatus [27] = assay: Antimicrobial activity against Aspergillus fumigatus isolate 9 by oxygen consumption method
Aspergillus fumigatus [28] = assay: Antimicrobial activity against Aspergillus fumigatus isolate 42 by CLSI M38-A2 broth microdilution method; how it was run: as §3
Aspergillus fumigatus [29] = assay: Antimicrobial activity against Aspergillus fumigatus isolate 21 by oxygen consumption method; how it was run: as §2
Aspergillus fumigatus [30] = assay: Antimicrobial activity against Aspergillus fumigatus isolate 47 by CLSI M38-A2 broth microdilution method
Aspergillus fumigatus [31] = assay: Antimicrobial activity against Aspergillus fumigatus isolate 20 by CLSI M38-A2 broth microdilution method; how it was run: as §6
Aspergillus fumigatus [32] = assay: Antimicrobial activity against Aspergillus fumigatus isolate 35 by oxygen consumption method; how it was run: as §8
Aspergillus fumigatus [33] = assay: Antimicrobial activity against Aspergillus fumigatus isolate 14 after 24 hrs by Etest; details: isolate 14, 24 h; how it was run: as §5
Aspergillus fumigatus [34] = assay: Antimicrobial activity against Aspergillus fumigatus isolate 50 by oxygen consumption method
Aspergillus fumigatus [35] = assay: Antimicrobial activity against Aspergillus fumigatus isolate 8 after 48 hrs by Etest; details: isolate 8, 48 h
Aspergillus fumigatus [36] = assay: Antimicrobial activity against Aspergillus fumigatus isolate 33 by oxygen consumption method; how it was run: as §8
Aspergillus fumigatus [37] = assay: Antimicrobial activity against Aspergillus fumigatus isolate 13 by CLSI M38-A2 broth microdilution method; how it was run: as §4
Aspergillus fumigatus [38] = assay: Antimicrobial activity against Aspergillus fumigatus isolate 48 by CLSI M38-A2 broth microdilution method
Aspergillus fumigatus [39] = assay: Antimicrobial activity against Aspergillus fumigatus isolate 46 by oxygen consumption method
Aspergillus fumigatus [40] = assay: Antimicrobial activity against Aspergillus fumigatus isolate 6 after 24 hrs by Etest; details: isolate 6, 24 h
Aspergillus fumigatus [41] = assay: Antimicrobial activity against Aspergillus fumigatus isolate 11 by oxygen consumption method; how it was run: as §1
Aspergillus fumigatus [42] = assay: Antimicrobial activity against Aspergillus fumigatus isolate 25 after 48 hrs by Etest; details: isolate 25, 48 h
How it was run: (§9)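 Etest strips on RPMI 1640 agar with 2% glucose, pH 7.0, run per manufacturer's instructions. Incubated at 35°C; MIC read at 48 h.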

Aspergillus fumigatus [43] = assay: Antimicrobial activity against Aspergillus fumigatus isolate 49 by CLSI M38-A2 broth microdilution method
Aspergillus fumigatus [44] = assay: Antimicrobial activity against Aspergillus fumigatus isolate 28 after 48 hrs by Etest; details: isolate 28, 48 h; how it was run: as §9
Aspergillus fumigatus [45] = assay: Antimicrobial activity against Aspergillus fumigatus isolate 30 after 24 hrs by Etest; details: isolate 30, 24 h; how it was run: as §7

SMILES: CC[C@@H]([C@H](C)O)n1ncn(-c2ccc(N3CCN(c4ccc(OC[C@@H]5CO[C@@](Cn6cncn6)(c6ccc(F)cc6F)C5)cc4)CC3)cc2)c1=O [POSACONAZOLE]
- MIC (Aspergillus fumigatus [1]): ≤ 0.25 µg/mL
- MIC (Aspergillus fumigatus [2]): ≤ 0.03 µg/mL
- MIC (Aspergillus fumigatus [3]): ≤ 0.25 µg/mL
- MIC (Aspergillus fumigatus [4]): 0.06 µg/mL (≈ 0.0856 µM)
- MIC (Aspergillus fumigatus [5]): ≤ 0.25 µg/mL
- MIC (Aspergillus fumigatus [6]): 0.06 µg/mL (≈ 0.0856 µM)
- MIC (Aspergillus fumigatus [7]): 4 µg/mL (≈ 5.71 µM)
- MIC (Aspergillus fumigatus [8]): 0.25 µg/mL (≈ 0.357 µM)
- MIC (Aspergillus fumigatus [9]): 0.125 µg/mL (≈ 0.178 µM)
- MIC (Aspergillus fumigatus [10]): 0.06 µg/mL (≈ 0.0856 µM)
- MIC (Aspergillus fumigatus [11]): ≤ 0.25 µg/mL
- MIC (Aspergillus fumigatus [12]): 0.125 µg/mL (≈ 0.178 µM)
- MIC (Aspergillus fumigatus [13]): 0.25 µg/mL (≈ 0.357 µM)
- MIC (Aspergillus fumigatus [14]): 0.5 µg/mL (≈ 0.713 µM)
- MIC (Aspergillus fumigatus [15]): 0.25 µg/mL (≈ 0.357 µM)
- MIC (Aspergillus fumigatus [16]): 0.5 µg/mL (≈ 0.713 µM)
- MIC (Aspergillus fumigatus [17]): 0.25 µg/mL (≈ 0.357 µM)
- MIC (Aspergillus fumigatus [18]): 0.125 µg/mL (≈ 0.178 µM)
- MIC (Aspergillus fumigatus [19]): 0.05 µg/mL (≈ 0.0713 µM)
- MIC (Aspergillus fumigatus [20]): ≤ 0.25 µg/mL
- MIC (Aspergillus fumigatus [21]): 0.5 µg/mL (≈ 0.713 µM)
- MIC (Aspergillus fumigatus [22]): 0.25 µg/mL (≈ 0.357 µM)
- MIC (Aspergillus fumigatus [23]): 0.25 µg/mL (≈ 0.357 µM)
- MIC (Aspergillus fumigatus [24]): ≤ 0.25 µg/mL
- MIC (Aspergillus fumigatus [25]): 0.25 µg/mL (≈ 0.357 µM)
- MIC (Aspergillus fumigatus [26]): ≥ 0.5 µg/mL
- MIC (Aspergillus fumigatus [27]): ≤ 0.25 µg/mL
- MIC (Aspergillus fumigatus [28]): 0.06 µg/mL (≈ 0.0856 µM)
- MIC (Aspergillus fumigatus [29]): ≤ 0.25 µg/mL
- MIC (Aspergillus fumigatus [30]): 0.125 µg/mL (≈ 0.178 µM)
- MIC (Aspergillus fumigatus [31]): 0.125 µg/mL (≈ 0.178 µM)
- MIC (Aspergillus fumigatus [32]): ≤ 0.25 µg/mL
- MIC (Aspergillus fumigatus [33]): 0.25 µg/mL (≈ 0.357 µM)
- MIC (Aspergillus fumigatus [34]): ≤ 0.25 µg/mL
- MIC (Aspergillus fumigatus [35]): 0.25 µg/mL (≈ 0.357 µM)
- MIC (Aspergillus fumigatus [36]): ≥ 0.5 µg/mL
- MIC (Aspergillus fumigatus [37]): 0.125 µg/mL (≈ 0.178 µM)
- MIC (Aspergillus fumigatus [38]): 0.125 µg/mL (≈ 0.178 µM)
- MIC (Aspergillus fumigatus [39]): ≤ 0.25 µg/mL
- MIC (Aspergillus fumigatus [40]): 1 µg/mL (≈ 1.43 µM)
- MIC (Aspergillus fumigatus [41]): ≤ 0.25 µg/mL
- MIC (Aspergillus fumigatus [42]): 0.25 µg/mL (≈ 0.357 µM)
- MIC (Aspergillus fumigatus [43]): 0.125 µg/mL (≈ 0.178 µM)
- MIC (Aspergillus fumigatus [44]): 0.25 µg/mL (≈ 0.357 µM)
- MIC (Aspergillus fumigatus [45]): 0.5 µg/mL (≈ 0.713 µM)
